Results: publication PMC2761715 (Molecular cancer therapeutics, 2009)

Legend:
Format in all cases: cell-based
LC3 = test: LC3-I to LC3-II conversion, western blot
Procedure, shortened: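 H929 or 8226 cells exposed 4 h to test peptide or scrambled peptide (50 µg/ml H929; 100 µg/ml 8226) or 100 uM tunicamycin; NAC arm: H929 at 4 × 10^5 cells/ml, 10 mM NAC 30 min then 50 µg/ml for 4 h. Lysed on ice in NP-40/Tris pH 7.6 buffer with protease/phosphatase inhibitors; 10 µg protein, 8% SDS-PAGE, PVDF blot for LC3-I/II.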

H929 cells [1] = test: Mitochondrial membrane potential; conditions: H929, NAC 10 mM 30 min, then HYD1 50 µg/ml 4 hrs; Figure 5C
Procedure, shortened: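 H929 cells (4 × 10^5 cells/ml) pretreated 30 min with 10 mM NAC, then test compound 50 µg/ml for a further 4 h. Cells stained 15 min with 15 nM DiOC6, PBS-washed and resuspended, then loss of Δψm measured by flow cytometry; n=9.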

H929 cells [2] = test: Reactive oxygen species; conditions: NAC 10 mM; supplementary data S7
8226 cells = test: Cell death analysis, annexin V, FACS; conditions: addition of 3-MA, supplemental data S5
H929 cells [3] = test: Neutral comet assay; conditions: H929, 6 hours, 50 ug/ml HYD1 or HYDS or 50 ng/ml TRAIL, n=150; Figure 3D
Procedure, shortened: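 Neutral comet assay on H929 cells given 50 µg/ml test peptide, scrambled peptide, or 50 ng/ml TRAIL (positive control) for 6 h. 5,000 cells pelleted, taken up in PBS agar, layered onto frosted slides and run under neutral conditions. Comet moments measured from 50 images per treatment by CCD camera; n=150.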

Question: With `CC(=O)N[C@@H](CS)C(=O)O` [NAC, N-acetyl-L-cysteine] as the compound, how does the “reversal of HYD1-induced increase in LC3-II by NAC” value (LC3; H929, NAC 10 mM 30 min, then HYD1 50 µg/ml 4 hrs, Figure 5D) read?
Answer: The value was “completely reversed”.

Question: And the “reversal of HYD1-induced loss in Δψm by NAC” value (H929 cells [1])?
Answer: Its value is “not reversed by pretreatment with NAC”.

Question: And the “inhibition of ROS production by NAC” value (H929 cells [2])?
Answer: The value was “effective in inhibiting the production of ROS”.

Question: With `Cn1cnc(N)c2ncnc1-2` [3-MA, 3-Methyladenine] as the compound, how does the “sensitization to HYD1 induced cell death” value (8226 cells) read?
Answer: Its value is “sensitized 8226 cells to HYD1 induced cell death”.

Question: With Tunicamycin as the compound, how does the “conversion of LC3-I to LC3-II” value (LC3; 4 hour treatment, 50 µg/ml HYD1 for H929, 100 ug/ml for 8226, 100 uM tunicamycin) read?
Answer: Its value is “increased conversion of LC3-I to LC3-II”.

Question: With TRAIL as the compound, how does the “comet moments (double stranded DNA breaks)” value (H929 cells [3]) read?
Answer: Its value is “significant increase in comet moments”.
